Screening data as filed in PubChem.
Only some compounds are listed: those with a hit (about 4% of all), similar ones and a draw of the others.
KCNK3 block = human KCNK3 channel inhibitors, primary screen, CHO cells, FluxOR thallium flux, B-score; FluxOR fluorescence; hits give low values; B-score at 10 µM; 340,000 tested, 0.84% active;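 active = B-score under library mean minus 4 SD, starting fluorescence ratio at most library mean plus 5 SD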;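 note: more negative B-score means stronger inhibition of thallium flux through KCNK3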
hERG protect = hERG rescue from dofetilide block, primary screen, cell-based, CHO-hERG, FluxOR thallium flux, dofetilide IC70 | activation (rescue from dofetilide block), less the hit threshold, % at 10 µM | dofetilide IC70 present | AID 1511, 2009 | Voltage-gated inwardly rectifying potassium channel KCNH2 (Homo sapiens), Q12809 | 310,000 tested, 0.51% active;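 active = activation above the mean of controls blocked by dofetilide plus 5 SD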;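 note: thallium influx through hERG after potassium depolarization seen as dye fluorescence rise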
PHOSPHO1 inh = PubChem AID 1565; 290,000 tested, 1.1% active; recombinant PHOSPHO1, absorbance phosphatase assay; Phosphoethanolamine/phosphocholine phosphatase (Homo sapiens), Q8TCT1; inhibition, % at 13.3 µM; in the data active = inhibition above about 60%
KCNK9 inh = KCNK9 potassium channel inhibitors, primary screen, HEK293 cells, thallium flux | Potassium channel subfamily K member 9 (Homo sapiens), Q9NPC2 | FluxOR thallium flux fluorescence; hits give low values | B-score at 10 µM | 310,000 tested, 1.2% active | AID 488922, 2010;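 active = ratio B-score over 3 SD below the library mean, with starting fluorescence within 5 SD of its mean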;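 note: negative B-score means less thallium flux so channel inhibition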
KCNQ1 pot = potentiators or activators of KCNQ1 channel, primary screen, cell-based, thallium flux, high-throughput | Potassium voltage-gated channel subfamily KQT member 1 (Homo sapiens), P51787 | CHO-K1 KCNQ1, thallium flux FluxOR fluorescence; hits give high values | B-score at 10 µM | 310,000 tested, 0.35% active | AID 2648, 2010;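 active = fluorescence ratio B-score, a plate-corrected score, at least three library SD, with initial intensity B-score within 5 SD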
Target sequence (P51787 whole entry, looked up): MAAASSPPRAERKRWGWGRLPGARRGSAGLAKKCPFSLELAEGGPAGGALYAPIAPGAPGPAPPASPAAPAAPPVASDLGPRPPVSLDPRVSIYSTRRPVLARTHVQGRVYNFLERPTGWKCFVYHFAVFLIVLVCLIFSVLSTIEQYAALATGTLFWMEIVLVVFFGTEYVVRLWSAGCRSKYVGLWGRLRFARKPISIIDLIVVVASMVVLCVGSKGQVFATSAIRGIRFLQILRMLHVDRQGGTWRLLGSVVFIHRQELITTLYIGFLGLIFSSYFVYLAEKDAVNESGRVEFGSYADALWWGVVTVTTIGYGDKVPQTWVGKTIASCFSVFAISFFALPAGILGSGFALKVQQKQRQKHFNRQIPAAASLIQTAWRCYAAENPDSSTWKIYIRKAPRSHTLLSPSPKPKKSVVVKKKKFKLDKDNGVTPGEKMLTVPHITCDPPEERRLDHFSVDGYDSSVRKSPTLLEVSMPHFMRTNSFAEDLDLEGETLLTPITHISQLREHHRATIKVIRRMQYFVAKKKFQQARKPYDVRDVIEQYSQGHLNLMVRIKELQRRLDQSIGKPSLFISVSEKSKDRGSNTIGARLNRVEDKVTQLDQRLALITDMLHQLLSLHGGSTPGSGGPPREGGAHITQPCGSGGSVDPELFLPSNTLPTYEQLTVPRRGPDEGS
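assay system = KCNQ1-transfected CHO-K1 cells | medium = assay buffer with matched DMSO | probe or stimulus = depolarizing K+/Tl+ stimulus, K2SO4 and Tl2SO4 each 12.5 mM in 5x stock | dosing = single dose | incubation = dye 90 min, compound 20 min, room temperature | detection = kinetic FluxOR fluorescence, 10 s baseline plus 110 s post-stimulus | evaluation = ratio B score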
KCNQ1 inh = inhibitors of human KCNQ1 channel, primary screen, cell-based, thallium flux, high-throughput; CHO-K1 KCNQ1, FluxOR thallium flux fluorescence; hits give high values; 310,000 tested, 1.3% active; Potassium voltage-gated channel subfamily KQT member 1 (Homo sapiens), P51787; B-score at 10 µM;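 active = compounds whose thallium flux B-score, printed positive for inhibition, exceeds three library SD while starting fluorescence stays within three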;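 note: channel opened by potassium depolarization with thallium stimulus after 20 min compound exposure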
KCNK9 block conf = KCNK9 potassium channel inhibitors, confirmation, HEK293 cells, thallium flux, duplicate; 4,900 tested, 43% active; inhibition, % at 10 µM; shares compounds with KCNK9 inh; FluxOR thallium flux fluorescence;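 active = thallium signal inhibited by more than 5 SD of the compound-free buffer control wells, on both duplicate plates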;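 note: 0% = assay buffer control wells without compound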
Kir21 sel = mouse Kir2.1 channel inhibition, confirmation, selectivity assay for KCNK9 modulator project, cell-based, HEK293, thallium flux; shares compounds with KCNK9 inh; Kir2.1 cells, FluxOR thallium flux fluorescence; inhibition, % at 10 µM; 4,900 tested, 4% active; AID 492993, 2010;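 active = thallium signal drop more than 5 SD beyond the mean of the no-compound control wells, seen in both duplicate plates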;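 note: signal is fluorescence rise after thallium addition divided by baseline fluorescence; plate controls were assay buffer only for no effect and full block by chlorpromazine control for full effect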
KCNK9 uninduced = thallium flux in non-induced HEK293 cells, confirmation, counter-screen for KCNK9 inhibitor project, cell-based, second counter screen, non-induced KCNK9-HEK293; shares compounds with KCNK9 inh; FluxOR thallium flux; inhibition, % at 10 µM; 4,900 tested, 40% active; AID 492997, 2010;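 active = thallium signal drop beyond 5 SD of the untreated control mean, on both duplicate plates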;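 note: plate controls were buffer only IC0 wells for no effect and SID17386958 at its maximal inhibitory level for full effect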
* = called active by the depositor; i = inactive; · = no result shown.

SMILES	KCNK3 block	hERG protect	PHOSPHO1 inh	KCNK9 inh	KCNQ1 pot	KCNQ1 inh	KCNK9 block conf	Kir21 sel	KCNK9 uninduced
Cc1cc(C)c2sc(N(CCCN(C)C)C(=O)c3ccc(S(=O)(=O)N(C)C4CCCCC4)cc3)nc2c1	i	-26	·	i	i	i	i	i	i
NC(=O)c1ccc(=O)n(Cc2ccc(F)c(F)c2)c1	i	-3	·	i	i	i	·	·	·
COn1c(SCc2cccnc2)nc2ccccc2c1=O	i	-7	-4	i	i	i	·	·	·
O=C(c1ccc(F)cc1)N1CCCC(c2ccccc2)C1 (configuration not stated)	i	-11	50	-8.8*	i	i	36%*	i	i
COc1cc(N=c2ssnc2Cl)cc(OC)c1	i	-17	48	i	i	i	i	i	i
Cn1cc(SCC(=O)N2CCCc3ccccc32)c2ccccc21	i	-13	10	i	i	i	i	38%*	i
Cc1cccc([N+](=O)[O-])c1NC(=O)CN(Cc1ccccc1)Cc1ccccc1	i	-6	-3	-8.8*	i	i	30%*	i	37%*
O=C(c1cc(-c2ccccc2)nc2ccccc12)N1CCc2ccccc2C1	i	-9	-7	i	i	i	·	·	·
O=C(c1ccc(Cn2c(=S)[nH]c3cc4c(cc3c2=O)OCO4)cc1)N1CCN(c2ncccn2)CC1	·	-11	-73	i	i	i	·	·	·
COc1cc(N(C)C)c([N+](=O)[O-])cc1C(=O)N1CCN(Cc2ccccc2)CC1	i	-4	22	i	i	i	·	·	·
C/C=N\NC(=O)CNC(=O)CNC(=O)c1ccccc1	i	-7	-6	i	i	i	·	·	·
CCOc1ccc(N(CC(=O)N2CC=C(c3ccccc3)CC2)S(=O)(=O)c2c(C)noc2C)cc1	i	-5	-5	i	i	i	·	·	·
COc1ccc(C2NC(=O)CCC2[N+](=O)[O-])cc1OC (configuration not stated)	i	-9	51	-15*	i	i	i	i	i
COc1ccccc1N1CCN(/N=C/C=C\c2ccccc2[N+](=O)[O-])CC1	i	-16	34	i	i	i	i	i	i
CCCCNC(=O)c1c(CSc2ccccc2)noc1C(=O)NCc1ccccc1	i	-7	22	i	i	i	i	i	i
Cc1sc2nc(-c3cccnc3)nc(Cl)c2c1-c1ccccc1	i	-7	-4	i	i	i	i	i	i
CCOC(=O)c1c(-c2ccc(C)s2)csc1N	i	-5	-92	i	i	i	·	·	·
S=c1nn[nH]c2ccccc12	i	·	·	·	·	·	·	·	·
NC(=O)NC(=O)COC(=O)CCCCCNS(=O)(=O)c1ccc2c(c1)OCCO2	i	-2	-6	i	i	i	·	·	·
C[C@@H](Oc1ccccc1)c1nnn(Cc2ccccc2)c1-c1c([C@@H](C)Oc2ccccc2)nnn1Cc1ccccc1	·	-8	35	-12*	i	i	i	i	36%*
O=C(CSc1nccn(-c2ccc(F)c(Cl)c2)c1=O)NC1CCCC1	i	-1	·	i	i	i	·	·	·
Cn1cc(CN2CCCC(CNC(=O)c3ccc4c(c3)OCO4)C2)c2ccccc21 (configuration not stated)	i	-7	32	i	i	i	·	·	·
CCOc1ccccc1NC(=O)COC(=O)c1cccc(-c2ccc(OC(C)=O)cc2)c1	i	-9	-1	-10*	i	i	i	i	32%*
COCCSc1ccccc1C(=O)Nc1ccc(Br)cc1	i	-8	23	-13*	i	i	44%*	i	25%*
CCOc1ccccc1NC(=O)CSc1nc2ccccc2nc1N1CCCC1	i	-16	25	-8.6*	i	6*	i	i	i
SMILES	KCNK3 block	hERG protect	PHOSPHO1 inh	KCNK9 inh	KCNQ1 pot	KCNQ1 inh	KCNK9 block conf	Kir21 sel	KCNK9 uninduced
CCOC(=O)C1CCCN(c2c(NCCCN(C)Cc3ccccc3)c(=O)c2=O)C1 (configuration not stated)	i	-10	-24	i	i	i	·	·	·
CCOC(=O)C1CCN(c2cc3c(cc2NC(=O)c2ccccc2)n(C)c(=O)n3C)CC1	i	-10	43	i	i	i	·	·	·
O=C(N/N=C/c1ccc(Sc2nc3ccccc3[nH]2)o1)c1ccncc1	i	-8	-13	i	i	i	·	·	·
COc1cc(C(=O)NCCCc2nc3ccccc3n2Cc2cc(C)ccc2C)cc(OC)c1OC	i	-9	-6	i	i	i	·	·	·
CN1/C(=C\C=N\O)C(C)(C)c2ccccc21	i	-4	16	i	i	i	·	·	·
O=C(OCc1ccc(Cl)cc1)c1cccnc1Cl	i	-3	32	i	i	i	·	·	·
Fc1cccc(Cl)c1Cc1noc(/C=C/c2ccccc2)n1	i	1	18	i	i	i	i	i	i
O=C(O)CSc1nnc(CNc2ccc(F)cc2)n1-c1ccccc1	i	-10	13	i	i	i	·	·	·
